Test [1] addresses DOR (Mus musculus, UniProt P32300). As to the kind of experiment: Radioligand competition binding assay, DOR. On the technique in general: Displacement assays read how much labelled ligand stays bound in the presence of the test substance.
Test [2] concerns mice. As to the kind of experiment: Warm-water tail immersion assay. The class given is in vivo, mouse. In short, it runs like this: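 Male Swiss-Webster mice (23–35 g, 7–8 weeks), n = 5 per group. Single test-compound dose of 10 mg/kg given subcutaneously at time 0. Tail-flick latency measured in water at 56 ± 0.1 °C. Saline served as negative control and morphine as positive control. Response expressed as % maximum possible effect, reported as mean ± SD.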

The target in test [3] is MOR (Mus musculus, UniProt P42866). The experiment in a line: Radioligand competition binding assay, MOR. The settings on record: for Selectivity δ/μ: ratio of Ki values DOR/MOR; for Selectivity κ/μ: ratio of Ki values KOR/MOR.
Sequence of MOR (P42866 whole entry): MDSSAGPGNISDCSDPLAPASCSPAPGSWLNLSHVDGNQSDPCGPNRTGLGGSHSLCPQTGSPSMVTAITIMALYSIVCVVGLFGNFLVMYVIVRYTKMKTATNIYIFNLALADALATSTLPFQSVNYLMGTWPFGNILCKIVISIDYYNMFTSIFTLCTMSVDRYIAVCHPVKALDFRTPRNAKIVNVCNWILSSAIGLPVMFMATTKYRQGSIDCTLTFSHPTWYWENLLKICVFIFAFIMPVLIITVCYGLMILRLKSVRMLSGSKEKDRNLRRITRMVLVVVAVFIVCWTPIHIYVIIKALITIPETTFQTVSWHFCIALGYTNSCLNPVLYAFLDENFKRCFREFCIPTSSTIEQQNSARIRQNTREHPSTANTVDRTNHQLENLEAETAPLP

The values below come from article PMC10546487 (Journal of medicinal chemistry, 2022).

Sequence of DOR (P32300 whole entry): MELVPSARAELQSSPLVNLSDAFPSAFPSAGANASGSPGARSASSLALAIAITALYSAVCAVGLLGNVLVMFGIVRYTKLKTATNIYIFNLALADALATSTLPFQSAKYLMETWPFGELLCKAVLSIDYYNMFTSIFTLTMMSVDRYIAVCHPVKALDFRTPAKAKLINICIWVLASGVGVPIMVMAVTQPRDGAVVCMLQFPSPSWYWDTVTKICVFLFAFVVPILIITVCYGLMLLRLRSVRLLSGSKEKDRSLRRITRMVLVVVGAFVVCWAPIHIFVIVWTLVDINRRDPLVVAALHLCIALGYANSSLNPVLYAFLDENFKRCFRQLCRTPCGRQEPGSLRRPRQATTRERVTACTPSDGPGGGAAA

In general, Ki refers to a measure of affinity in units of concentration, obtained from inhibition or displacement. The low end stands for a stronger hold on the target, the high end for a looser hold on the target. Consider `O=C(N[C@@H]1CC[C@@]2(O)[C@H]3Cc4ccc(O)c5c4[C@@]2(CCN3CC2CC2)[C@H]1O5)c1cccc2cc(Br)[nH]c12` [Compound 1, 17-Cyclopropylmethyl-3,14β-dihydroxy-4,5α-epoxy-6β-(2-bromo-indole-7-carboxamido)morphinan], for which, in test [1], the Ki came out at 3.04 ± 0.27 nM.

Turning to `O=C(N[C@@H]1CC[C@@]2(O)[C@H]3Cc4ccc(O)c5c4[C@@]2(CCN3CC2CC2)[C@H]1O5)c1cccc2cc(Cl)[nH]c12` [Compound 2, 17-Cyclopropylmethyl-3,14β-dihydroxy-4,5α-epoxy-6β-(2-chloro-indole-7-carboxamido)morphinan], in test [1], the inhibitory constant (Ki) worked out at 2.42 ± 0.44 nM.

In the case of `N#Cc1cc2cccc(C(=O)N[C@@H]3CC[C@@]4(O)[C@H]5Cc6ccc(O)c7c6[C@@]4(CCN5CC4CC4)[C@H]3O7)c2[nH]1` [Compound 3, 17-Cyclopropylmethyl-3,14β-dihydroxy-4,5α-epoxy-6β-(2-cyano-indole-7-carboxamido)morphinan], in test [1], the Ki came out at 12 ± 0.62 nM.

`Cc1cc2cccc(C(=O)N[C@@H]3CC[C@@]4(O)[C@H]5Cc6ccc(O)c7c6[C@@]4(CCN5CC4CC4)[C@H]3O7)c2[nH]1` [Compound 4, 17-Cyclopropylmethyl-3,14β-dihydroxy-4,5α-epoxy-6β-(2-methyl-indole-7-carboxamido)morphinan] gave a Ki in test [1] of 15.9 ± 0.38 nM.

In turn, `O=C(N[C@@H]1CC[C@@]2(O)[C@H]3Cc4ccc(O)c5c4[C@@]2(CCN3CC2CC2)[C@H]1O5)c1cccc2cc(-c3ccccc3)[nH]c12` [Compound 5, 17-Cyclopropylmethyl-3,14β-dihydroxy-4,5α-epoxy-6β-(2-phenyl-indole-7-carboxamido)morphinan] showed a Ki in test [1] of 23.8 ± 3.96 nM.

`O=C(N[C@@H]1CC[C@@]2(O)[C@H]3Cc4ccc(O)c5c4[C@@]2(CCN3CC2CC2)[C@H]1O5)c1cccc2c(Br)c[nH]c12` [Compound 6, 17-Cyclopropylmethyl-3,14β-dihydroxy-4,5α-epoxy-6β-(3-bromo-indole-7-carboxamido)morphinan] displayed an inhibition constant (Ki) in test [1] of 11.6 ± 2.68 nM.

With `N#Cc1c[nH]c2c(C(=O)N[C@@H]3CC[C@@]4(O)[C@H]5Cc6ccc(O)c7c6[C@@]4(CCN5CC4CC4)[C@H]3O7)cccc12` [Compound 8, 17-Cyclopropylmethyl-3,14β-dihydroxy-4,5α-epoxy-6β-(3-cyano-indole-7-carboxamido)morphinan], the Ki in test [1] amounted to 25.4 ± 3.39 nM.

For `O=C(N[C@@H]1CC[C@@]2(O)[C@H]3Cc4ccc(O)c5c4[C@@]2(CCN3CC2CC2)[C@H]1O5)c1cccc2c([N+](=O)[O-])c[nH]c12` [Compound 9, 17-Cyclopropylmethyl-3,14β-dihydroxy-4,5α-epoxy-6β-(3-nitro-indole-7-carboxamido)morphinan], in test [1], the Ki is 25.6 ± 8.06 nM. For the same compound, the “Antinociception effect (% MPE)” value in test [2] (10 mg/kg s.c., 56 °C) is reported as “noticeable antinociception”.

Consider `Cl.O=Cc1c[nH]c2c(C(=O)N[C@@H]3CC[C@@]4(O)[C@H]5Cc6ccc(O)c7c6[C@@]4(CCN5CC4CC4)[C@H]3O7)cccc12` [Compound 10, 17-Cyclopropylmethyl-3,14β-dihydroxy-4,5α-epoxy-6β-(3-formyl-indole-7-carboxamido)morphinan], for which the “Selectivity δ/μ” value in test [3] was 35.1.

In test [1], `CC(=O)Nc1c[nH]c2c(C(=O)N[C@@H]3CC[C@@]4(O)[C@H]5Cc6ccc(O)c7c6[C@@]4(CCN5CC4CC4)[C@H]3O7)cccc12` [Compound 12, 17-Cyclopropylmethyl-3,14β-dihydroxy-4,5α-epoxy-6β-(3-acet-amido-indole-7-carboxamido)morphinan] yielded a Ki of 31 ± 4.96 nM.

In test [1], `CC(C)c1c[nH]c2c(C(=O)N[C@@H]3CC[C@@]4(O)[C@H]5Cc6ccc(O)c7c6[C@@]4(CCN5CC4CC4)[C@H]3O7)cccc12` [Compound 14, 17-Cyclopropylmethyl-3,14β-dihydroxy-4,5α-epoxy-6β-(3-iso-propyl-indole-7-carboxamido)morphinan] registered a Ki of 19.8 ± 2.72 nM.

In test [1], `O=C(N[C@@H]1CC[C@@]2(O)[C@H]3Cc4ccc(O)c5c4[C@@]2(CCN3CC2CC2)[C@H]1O5)c1cccc2c(C3CCCCC3)c[nH]c12` [Compound 16, 17-Cyclopropylmethyl-3,14β-dihydroxy-4,5α-epoxy-6β-(3-cyclo-hexyl-indole-7-carboxamido)morphinan] yielded a Ki of 64 ± 1.99 nM.

In test [1], `O=C(N[C@@H]1CC[C@@]2(O)[C@H]3Cc4ccc(O)c5c4[C@@]2(CCN3CC2CC2)[C@H]1O5)c1cccc2c(-c3ccccc3)c[nH]c12` [Compound 17, 17-Cyclopropylmethyl-3,14β-dihydroxy-4,5α-epoxy-6β-(3-phenyl-indole-7-carboxamido)morphinan] showed a Ki of 49.3 ± 10.1 nM.

With `O=C(N[C@H]1CC[C@@]2(O)[C@H]3Cc4ccc(O)c5c4[C@@]2(CCN3CC2CC2)[C@H]1O5)c1cccc2cc(Cl)[nH]c12` [Compound 19, 17-Cyclopropylmethyl-3,14β-dihydroxy-4,5α-epoxy-6α-(2-chloro-indole-7-carboxamido)morphinan], affinity in test [1] was put at a Ki of 1.82 ± 0.06 nM.

Regarding `N#Cc1cc2cccc(C(=O)N[C@H]3CC[C@@]4(O)[C@H]5Cc6ccc(O)c7c6[C@@]4(CCN5CC4CC4)[C@H]3O7)c2[nH]1` [Compound 20, 17-Cyclopropylmethyl-3,14β-dihydroxy-4,5α-epoxy-6α-(2-cyano-indole-7-carboxamido)morphinan], the “Selectivity δ/μ” value in test [3] is 12.2. In test [1], this compound had a Ki of 10.7 ± 0.93 nM.

As for `O=C(N[C@H]1CC[C@@]2(O)[C@H]3Cc4ccc(O)c5c4[C@@]2(CCN3CC2CC2)[C@H]1O5)c1cccc2cc(-c3ccccc3)[nH]c12` [Compound 22, 17-Cyclopropylmethyl-3,14β-dihydroxy-4,5α-epoxy-6α-(2-phenyl-indole-7-carboxamido)morphinan], the “Selectivity δ/μ” value in test [3] came out at 2.2. The affinity in test [1], expressed as Ki, was 5.36 ± 1 nM.

In the case of `O=C(N[C@H]1CC[C@@]2(O)[C@H]3Cc4ccc(O)c5c4[C@@]2(CCN3CC2CC2)[C@H]1O5)c1cccc2c(Br)c[nH]c12` [Compound 23, 17-Cyclopropylmethyl-3,14β-dihydroxy-4,5α-epoxy-6α-(3-bromo-indole-7-carboxamido)morphinan], the Ki in test [1] is 19.2 ± 3.99 nM.

For the compound `O=C(N[C@H]1CC[C@@]2(O)[C@H]3Cc4ccc(O)c5c4[C@@]2(CCN3CC2CC2)[C@H]1O5)c1cccc2c(Cl)c[nH]c12` [Compound 24, 17-Cyclopropylmethyl-3,14β-dihydroxy-4,5α-epoxy-6α-(3-chloro-indole-7-carboxamido)morphinan], in test [1], the affinity corresponds to a Ki of 37.1 ± 9.46 nM. This Ki lies about 1.9-fold higher than the previous one.

On to `N#Cc1c[nH]c2c(C(=O)N[C@H]3CC[C@@]4(O)[C@H]5Cc6ccc(O)c7c6[C@@]4(CCN5CC4CC4)[C@H]3O7)cccc12` [Compound 25, 17-Cyclopropylmethyl-3,14β-dihydroxy-4,5α-epoxy-6α-(3-cyano-indole-7-carboxamido)morphinan], for which, in test [3], the “Selectivity κ/μ” value is reported as 6.3. In test [1], this compound displayed a Ki of 12.2 ± 2.2 nM.

In the case of `O=C(N[C@H]1CC[C@@]2(O)[C@H]3Cc4ccc(O)c5c4[C@@]2(CCN3CC2CC2)[C@H]1O5)c1cccc2c([N+](=O)[O-])c[nH]c12` [Compound 26, 17-Cyclopropylmethyl-3,14β-dihydroxy-4,5α-epoxy-6α-(3-nitro-indole-7-carboxamido)morphinan], in test [3], the “Selectivity δ/μ” value is listed as 20.3 and the “Selectivity κ/μ” value came out at 9.2. This compound came in with a Ki in test [1] of 21.6 ± 2.57 nM.

`O=Cc1c[nH]c2c(C(=O)N[C@H]3CC[C@@]4(O)[C@H]5Cc6ccc(O)c7c6[C@@]4(CCN5CC4CC4)[C@H]3O7)cccc12` [Compound 27, 17-Cyclopropylmethyl-3,14β-dihydroxy-4,5α-epoxy-6α-(3-formyl-indole-7-carboxamido)morphinan]: the Ki in test [1] is 11.9 ± 1.91 nM.

For `CC(=O)Nc1c[nH]c2c(C(=O)N[C@H]3CC[C@@]4(O)[C@H]5Cc6ccc(O)c7c6[C@@]4(CCN5CC4CC4)[C@H]3O7)cccc12` [Compound 29, 17-Cyclopropylmethyl-3,14β-dihydroxy-4,5α-epoxy-6α-(3-acet-amido-indole-7-carboxamido)morphinan], the affinity in test [1], expressed as Ki, was 5.19 ± 0.35 nM.

As to `Cc1c[nH]c2c(C(=O)N[C@H]3CC[C@@]4(O)[C@H]5Cc6ccc(O)c7c6[C@@]4(CCN5CC4CC4)[C@H]3O7)cccc12` [Compound 30, 17-Cyclopropylmethyl-3,14β-dihydroxy-4,5α-epoxy-6α-(3-methyl-indole-7-carboxamido)morphinan], the inhibition constant (Ki) in test [1] was determined as 13.8 ± 4.02 nM. In test [2] (10 mg/kg s.c. in the presence of morphine (10 mg/kg)), the “Blockage of the morphine-mediated antinociception” value is recorded as “different degrees of inhibition of morphine’s antinociceptive effect”.

In turn, `CC(C)c1c[nH]c2c(C(=O)N[C@H]3CC[C@@]4(O)[C@H]5Cc6ccc(O)c7c6[C@@]4(CCN5CC4CC4)[C@H]3O7)cccc12` [Compound 31, 17-Cyclopropylmethyl-3,14β-dihydroxy-4,5α-epoxy-6α-(3-iso-propyl-indole-7-carboxamido)morphinan] showed a Ki in test [1] of 25.9 ± 5.69 nM.

The compound `O=C(N[C@H]1CC[C@@]2(O)[C@H]3Cc4ccc(O)c5c4[C@@]2(CCN3CC2CC2)[C@H]1O5)c1cccc2c(C3CCCC3)c[nH]c12` [Compound 32, 17-Cyclopropylmethyl-3,14β-dihydroxy-4,5α-epoxy-6α-(3-cyclo-pentyl-indole-7-carboxamido)morphinan] yielded a Ki in test [1] of 28.2 ± 5.4 nM.

In test [1], `O=C(N[C@H]1CC[C@@]2(O)[C@H]3Cc4ccc(O)c5c4[C@@]2(CCN3CC2CC2)[C@H]1O5)c1cccc2c(C3CCCCC3)c[nH]c12` [Compound 33, 17-Cyclopropylmethyl-3,14β-dihydroxy-4,5α-epoxy-6α-(3-cyclo-hexyl-indole-7-carboxamido)morphinan] displayed a Ki of 18.6 ± 7.24 nM.

In the case of `O=C(N[C@H]1CC[C@@]2(O)[C@H]3Cc4ccc(O)c5c4[C@@]2(CCN3CC2CC2)[C@H]1O5)c1cccc2c(-c3ccccc3)c[nH]c12` [Compound 34, 17-Cyclopropylmethyl-3,14β-dihydroxy-4,5α-epoxy-6α-(3-phenyl-indole-7-carboxamido)morphinan], the Ki in test [1] turned out to be 15 ± 2.71 nM.
